# Results: publication PMC7669533 (International Journal of Nanomedicine, 2020)
# Ends that are not written are not given here.
# Target: recombinant human VEGFR-2 (Homo sapiens, UniProt P35968)
# Assay: SPR binding affinity to immobilized VEGFR-2
# Summary of the method: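 Recombinant human receptor protein amine-coupled to a CM5 chip. Test peptides diluted in HBS-EP buffer and flowed over the surface at 0.0156, 0.03125, 0.0625, 0.125 and 0.25 μM, with resonance unit changes recorded. Response curves were fitted to a 1:1 Langmuir binding model to give the equilibrium dissociation constant KD.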
# Chain of recombinant human VEGFR-2 (P35968 20-1356): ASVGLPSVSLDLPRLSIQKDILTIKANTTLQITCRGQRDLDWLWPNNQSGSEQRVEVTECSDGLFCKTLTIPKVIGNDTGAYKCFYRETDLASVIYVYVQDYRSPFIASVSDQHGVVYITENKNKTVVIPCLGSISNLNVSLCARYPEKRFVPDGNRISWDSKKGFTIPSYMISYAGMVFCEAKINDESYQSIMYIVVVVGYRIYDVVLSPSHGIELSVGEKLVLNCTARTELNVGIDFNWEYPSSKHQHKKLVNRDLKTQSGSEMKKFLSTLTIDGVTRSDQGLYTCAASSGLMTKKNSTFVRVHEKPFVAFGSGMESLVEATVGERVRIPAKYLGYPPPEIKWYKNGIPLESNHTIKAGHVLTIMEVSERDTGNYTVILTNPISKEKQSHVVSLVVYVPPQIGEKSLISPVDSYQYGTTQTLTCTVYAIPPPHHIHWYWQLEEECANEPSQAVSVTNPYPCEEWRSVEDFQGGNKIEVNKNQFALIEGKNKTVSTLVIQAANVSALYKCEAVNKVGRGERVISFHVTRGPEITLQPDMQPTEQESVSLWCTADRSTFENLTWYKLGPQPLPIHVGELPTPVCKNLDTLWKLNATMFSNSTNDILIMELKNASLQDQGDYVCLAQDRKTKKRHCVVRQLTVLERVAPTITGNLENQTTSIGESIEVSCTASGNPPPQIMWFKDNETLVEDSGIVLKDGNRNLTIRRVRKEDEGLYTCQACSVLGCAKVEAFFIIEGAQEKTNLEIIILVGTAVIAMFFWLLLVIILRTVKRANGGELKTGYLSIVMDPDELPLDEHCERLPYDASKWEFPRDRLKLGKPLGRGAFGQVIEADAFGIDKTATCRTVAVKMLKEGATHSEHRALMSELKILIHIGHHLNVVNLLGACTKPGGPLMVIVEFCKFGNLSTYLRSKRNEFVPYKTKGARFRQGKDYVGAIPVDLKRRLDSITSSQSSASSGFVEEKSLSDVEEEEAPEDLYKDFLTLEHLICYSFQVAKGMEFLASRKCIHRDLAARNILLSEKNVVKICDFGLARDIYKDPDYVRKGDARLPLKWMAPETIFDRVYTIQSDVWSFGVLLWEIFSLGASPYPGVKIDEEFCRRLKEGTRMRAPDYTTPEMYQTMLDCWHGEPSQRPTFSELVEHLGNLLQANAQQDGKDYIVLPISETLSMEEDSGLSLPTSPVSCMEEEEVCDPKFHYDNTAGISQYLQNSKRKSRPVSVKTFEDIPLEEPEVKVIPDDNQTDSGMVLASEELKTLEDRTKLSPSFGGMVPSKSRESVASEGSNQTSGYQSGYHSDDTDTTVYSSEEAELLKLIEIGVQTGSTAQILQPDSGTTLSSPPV
row,Molecule,Kd [µM]
1,CC(C)C[C@H](NC(=O)[C@H](Cc1c[nH]c2ccccc12)NC(=O)[C@@H](NC(=O)[C@H](C)NC(=O)[C@H](CS)NC(=O)[C@H](CCCNC(=N)N)NC(=O)[C@H](CCCNC(=N)N)NC(=O)[C@H](CCCNC(=N)N)NC(=O)[C@H](CCC(N)=O)NC(=O)[C@H](CCCNC(=N)N)NC(=O)[C@H](CCCNC(=N)N)NC(=O)[C@H](CCCCN)NC(=O)[C@H](CCCCN)NC(=O)[C@@H](N)CCCNC(=N)N)[C@@H](C)O)C(=O)N1CCC[C@H]1C(=O)N1CCC[C@H]1C(=O)N[C@@H](CCCNC(=N)N)C(=O)O [TAT-AT7],0.0228
2,ATWLPPRC [AT7],0.283
